Measured values taken from ChEMBL document CHEMBL1149311, “Synthesis and antitumor activity of methyltriazene prodrugs simultaneously releasing DNA-methylating agents and the antiresistance drug O(6)-benzylguanine” (J Med Chem, 2004).
pIC50: −log10 of the molar value.

Experiments:
[1] = Half life of hydrolysis in deuterated phosphate buffer at pD 7.8; details: pH 7.8
NCI-H460 [2] = assay: Antitumor activity against human NCI-H460 cells at 100 uM relative to control; type: functional
Outline: (§1)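 NCI three-cell-line one-dose primary anticancer prescreen at 100 µM. Growth is expressed as % of untreated control cells, with the control taken as 100%.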

MCF7 [3] = assay: Antitumor activity against human MCF7 cells at 100 uM relative to control; type: functional; outline: as §1
SF-268 [4] = assay: Antitumor activity against human SF268 cells at 100 uM relative to control; type: functional; outline: as §1
NCI [5] = assay: Antitumor activity against human NCI leukemia cell line panel; type: functional, cell-based
Outline: (§2)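 Tested in the NCI in vitro disease-oriented human tumor cell screen. The endpoints are IC50 (molar concentration giving 50% growth inhibition), TGI (total growth inhibition) and LC50 (50% net cell death). The maximal concentration tested was 100 μM. Subpanel values are means of several individual cell lines.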

[6] = tested on: Non-small cell lung cancer cell line; assay: Antitumor activity against human NCI non-small cell lung cancer cell line panel; type: functional, cell-based; outline: as §2
NCI [7] = assay: Antitumor activity against human NCI colon cancer cell line panel; type: functional, cell-based; outline: as §2
NCI [8] = assay: Antitumor activity against human NCI CNS cancer cell line panel; type: functional, cell-based; outline: as §2
NCI [9] = assay: Antitumor activity against NCI human melanoma cell line panel; type: functional, cell-based; outline: as §2
carcinoma cell line = assay: Antitumor activity against human NCI ovarian carcinoma cell line panel; type: functional, cell-based; outline: as §2
NCI [10] = assay: Antitumor activity against human NCI renal cancer cell line panel; type: functional, cell-based; outline: as §2
NCI [11] = assay: Antitumor activity against human NCI prostate cancer cell line panel; type: functional, cell-based; outline: as §2
NCI [12] = assay: Antitumor activity against human NCI breast cancer cell line panel; type: functional, cell-based; outline: as §2
NCI-H460 [13] = assay: Antitumor activity against human NCI-H460 cells at 50 uM relative to control; type: functional
Outline: (§3)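 Tested in the NCI three-cell-line one-dose primary anticancer prescreen. The read-out is growth as % of untreated control cells (100%) at 50 μM.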

MCF7 [14] = assay: Antitumor activity against human MCF7 cells at 50 uM relative to control; type: functional; outline: as §3
SF-268 [15] = assay: Antitumor activity against human SF268 cells at 50 uM relative to control; type: functional; outline: as §3

Structure (SMILES) | half-life ([1]; deuterated phosphate buffer) | Activity (NCI-H460 [2]) | Activity (MCF7 [3]) | Activity (SF-268 [4]) | further results
CN(/N=N/c1nc(OCc2ccccc2)c2nc[nH]c2n1)C(=O)Oc1ccccc1 | 19.2 h | 87% | 107% | 102% | –
CCOC(=O)N(C)/N=N/c1nc(OCc2ccccc2)c2nc[nH]c2n1 | 58.3 h | 90% | 103% | 91% | –
CN(/N=N/c1nc(OCc2ccccc2)c2nc[nH]c2n1)C(=O)Oc1ccc(S(N)(=O)=O)cc1 | 2.82 h | – | – | – | –
CC(=O)Nc1ccc(OC(=O)N(C)/N=N/c2nc(OCc3ccccc3)c3nc[nH]c3n2)cc1 | 19.3 h | – | – | – | –
CN(/N=N/c1nc(OCc2ccccc2)c2nc[nH]c2n1)C(=O)c1ccc([N+](=O)[O-])cc1 | 16 h | – | – | – | –
CN(/N=N/c1nc(OCc2ccccc2)c2nc[nH]c2n1)C(=O)Oc1ccc(C(N)=O)cc1 | 6.42 h | – | – | – | –
Cn1nnc2c(C(N)=O)ncn2c1=O [TEMOZOLOMIDE] | – | – | – | – | half-life ([1]; buffer): 0.417 h; pIC50 (NCI [5]): 4.10; TGI (NCI [5]): > 100 µM; CC50 (NCI [5]; read-out: LC50 (the source's name)): > 100 µM; pIC50 [6]: 4.00; pIC50 (NCI [7]): 4.00; pIC50 (NCI [8]): 4.03; pIC50 (NCI [9]): 4.01; pIC50 (carcinoma cell line): 4.04; pIC50 (NCI [10]): 4.01; pIC50 (NCI [11]): 4.00; pIC50 (NCI [12]): 4.00
COC(=O)c1ccc(OC(=O)N(C)/N=N/c2nc(OCc3ccccc3)c3nc[nH]c3n2)cc1 | 2.45 h | – | – | – | Activity (NCI-H460 [13]): 53%; Activity (MCF7 [14]): 116%; Activity (SF-268 [15]): 107%
CN(/N=N/c1nc(OCc2ccccc2)c2nc[nH]c2n1)C(=O)c1ccccc1 | 38.3 h | 93% | 107% | 79% | –
CN(/N=N/c1nc(OCc2ccccc2)c2nc[nH]c2n1)C(=O)c1cccnc1 | 8.83 h | – | – | – | –
CC(=O)N(C)/N=N/c1nc(OCc2ccccc2)c2nc[nH]c2n1 | 58.3 h | 89% | 99% | 78% | –
